Experimental data published in ChEMBL document CHEMBL1817666, “Bicephalic amphiphile architecture affects antibacterial activity” (2011).
Calls of active or inactive are those of the source. The calls are words filed in the database; no cut-off is given here.

Tests used:
Assay type in all cases: functional
Staphylococcus aureus [1] = assay: Antibacterial activity against 2.5 x 10^6 CFU/mL Staphylococcus aureus subsp. aureus ATCC 29213 assessed as time required for bacterial killing at 100 uM by microscopy based bacterial killing assay
Pseudomonas aeruginosa [2] = assay: Antibacterial activity against 5 x 10^5 CFU/mL Pseudomonas aeruginosa Boston 41501 ATCC 27853 after 72 hrs by CLSI M07-A8 broth microdilution method
Procedure, shortened: (§1)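 Broth microdilution in Mueller-Hinton broth at 37 °C. Serially diluted compound added in triplicate wells, then overnight culture diluted to about 5 × 10⁶ cfu/mL inoculum, giving 5 × 10⁵ cfu/well. Inoculum checked by serial dilution and plating. Plates incubated 72 h at 37 °C. MIC is the lowest concentration with no growth visible by eye. At least 3 repeats per organism.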

Escherichia coli [3] = assay: Antibacterial activity against 5 x 10^5 CFU/mL Escherichia coli ATCC 25922 after 72 hrs by CLSI M07-A8 broth microdilution method; procedure, shortened: as §1
Enterococcus faecalis [4] = assay: Antibacterial activity against 5 x 10^5 CFU/mL Enterococcus faecalis ATCC 29212 after 72 hrs by CLSI M07-A8 broth microdilution method; procedure, shortened: as §1
Staphylococcus aureus [5] = assay: Antibacterial activity against 5 x 10^5 CFU/mL Staphylococcus aureus subsp. aureus ATCC 29213 after 72 hrs by CLSI M07-A8 broth microdilution method; procedure, shortened: as §1
Enterococcus faecalis [6] = assay: Antibacterial activity against 2.5 x 10^6 CFU/mL Enterococcus faecalis ATCC 29212 assessed as time required for bacterial killing at 100 uM by microscopy based bacterial killing assay
Enterococcus faecalis [7] = assay: Antibacterial activity against 5 x 10^5 CFU/mL Enterococcus faecalis ATCC 29212 incubated for 72 hrs followed by growing of cells on trypticase soy agar plate for 24 hrs by CLSI M07-A8 broth microdilution method
Procedure, shortened: (§2)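 After the 72 h, 37 °C Mueller-Hinton microdilution (5 × 10⁵ cfu/well, triplicate wells), 100 µl from each triplicate set is plated on trypticase soy agar and incubated 24 h. MBC is the lowest concentration giving no colonies. At least 3 repeats per organism.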

Escherichia coli [8] = assay: Antibacterial activity against 2.5 x 10^6 CFU/mL Escherichia coli ATCC 25922 assessed as time required for bacterial killing at 100 uM by microscopy based bacterial killing assay
Staphylococcus aureus [9] = assay: Antibacterial activity against 5 x 10^5 CFU/mL Staphylococcus aureus subsp. aureus ATCC 29213 incubated for 72 hrs followed by growing of cells on trypticase soy agar plate for 24 hrs by CLSI M07-A8 broth microdilution method; procedure, shortened: as §2
Escherichia coli [10] = assay: Antibacterial activity against 5 x 10^5 CFU/mL Escherichia coli ATCC 25922 incubated for 72 hrs followed by growing of cells on trypticase soy agar plate for 24 hrs by CLSI M07-A8 broth microdilution method; procedure, shortened: as §2
Pseudomonas aeruginosa [11] = assay: Antibacterial activity against 5 x 10^5 CFU/mL Pseudomonas aeruginosa Boston 41501 ATCC 27853 incubated for 72 hrs followed by growing of cells on trypticase soy agar plate for 24 hrs by CLSI M07-A8 broth microdilution method; procedure, shortened: as §2

Molecule	Time (Staphylococcus aureus [1]) [h]	MIC (Pseudomonas aeruginosa [2]; Boston 41501 ATCC 27853, 72 h) [µM]	MIC (Escherichia coli [3]; ATCC 25922, 72 h) [µM]	MIC (Enterococcus faecalis [4]; ATCC 29212, 72 h) [µM]	MIC (Staphylococcus aureus [5]; ATCC 29213, 72 h) [µM]	Time (Enterococcus faecalis [6]) [h]	MBC (Enterococcus faecalis [7]) [µM]	Time (Escherichia coli [8]) [h]	MBC (Staphylococcus aureus [9]) [µM]	MBC (Escherichia coli [10]) [µM]	MBC (Pseudomonas aeruginosa [11]) [µM]	Activity (Staphylococcus aureus [1])	Activity (Enterococcus faecalis [6])	Activity (Escherichia coli [8])	MIC (Pseudomonas aeruginosa [2]) [µM]	MIC (Escherichia coli [3]) [µM]	MIC (Enterococcus faecalis [4]) [µM]	MIC (Staphylococcus aureus [5]) [µM]
CCCCCCCCCCCCCCOc1cc(C[N+](C)(C)C)cc(C[N+](C)(C)C)c1.[Br-].[Br-]	0.25	63	31	31	4	0.25	31	1	4	31	63							
CCCCCCCCCCCCOc1cc(C[N+](C)(C)C)ccc1C[N+](C)(C)C		> 500	500	125	31		125		31	500	> 500	inactive	inactive	inactive				
CCCCCCCCCCCCCCOc1cccc(C[N+](C)(C)C)c1C[N+](C)(C)C.[Br-].[Br-]	1	125	63	31	6	24	31	0.5	6	63	125							
CCCCCCCCCCCCCCCCCCOc1cc(C[N+](C)(C)C)ccc1C[N+](C)(C)C.[Br-].[Br-]	0.25	250	63	31	16	0.25	31	0.5	16	63	250							
CCCCCCCCCCOc1ccc(C[N+](C)(C)C)cc1.[Br-]	0.5	250	63	16	8	0.5	16	0.5	8	63	250							
CCCCCCCCCCCCCCOc1ccc(C[N+](C)(C)C)cc1C[N+](C)(C)C.[Br-].[Br-]	1	125	31	16	6	2	16	1	6	31	125							
CCCCCCCCCCCCOS(=O)(=O)[O-].[Na+] [SODIUM LAURYL SULFATE]		> 500	> 500	500	250		500		250	> 500	> 500							
CCCCCCCCCCOc1cc(C[N+](C)(C)C)ccc1C[N+](C)(C)C		> 500	> 500	500	250		500		250	> 500	> 500	inactive	inactive	inactive				
CCCCCCCCCCCCCCCCOc1cc(C[N+](C)(C)C)ccc1C[N+](C)(C)C.[Br-].[Br-]	24	125	63	50	16		50	2	16	63	125		inactive					
N,N,N-trimethylhexadecan-1-aminium bromide							4		4	63	> 500				> 500	63	4	4
CCCCCCCCCCCCCCOc1cc(C[N+](C)(C)C)ccc1C[N+](C)(C)C.[Br-].[Br-]	48	250	63	31	16	48	31	72	16	63	250							
CCCCCCCCCCCCCCOc1ccc(C[N+](C)(C)C)cc1.[Br-]	0.25	> 500	> 500	16	6	0.25	16		6	> 500	> 500			inactive				
CCCCCCCCCCCCCCCCOc1cc(C[N+](C)(C)C)cc(C[N+](C)(C)C)c1.[Br-].[Br-]	0.25	125	63	31	8	0.25	31	0.25	8	63	125							
CCCCCCCCCCCCCCOc1c(C[N+](C)(C)C)cccc1C[N+](C)(C)C.[Br-].[Br-]	48	500	125	50	16		50		16	125	500		inactive	inactive				
CCCCCCCCCCCC[N+](C)(C)C		> 500	250	125	63		125		63	250	> 500							
